Test results reported in ChEMBL document CHEMBL4513216, “Probing the Open Global Health Chemical Diversity Library for Multistage-Active Starting Points for Next-Generation Antimalarials” (ACS Infect Dis, 2020).

Experiment: Toxicity liver stage against HepG2, at 10uM
Assay type: cell-based
Design: test concentration 10 uM, cell line HepG2-A16-CD81EGFP
Details: human, HepG2-A16-CD81EGFP cells; read-out: INHIBITION
In short: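 Uninfected HepG2-A16-CD81EGFP cells, 3 × 10^3 per well, 1536-well, plated on prespotted compound at 10 μM final, parasite-free screening media added to match infected plates; puromycin 10 μM positive, DMSO 0.5% negative; run in parallel with 48 h PbLuc assay at 37 °C, 5% CO2; viability by CellTiter-Glo luminescence, normalized to controls.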

Structure (SMILES)	cytotoxicity at 10 µM [%]
Cc1cc2ncn(C(=O)N3CCOCC3)c2cc1C	-1.45
CC1CCN(c2ncc(C#N)c(N)n2)CC1	15.5
CCN1CC(COc2ccc(OC)cc2)Oc2ccncc2S1(=O)=O (stereo unspecified)	-7.6
O=C1c2cccnc2OC(CN2CCOCC2)CN1C1CCC1 (stereo unspecified)	-4.18
Nc1nc2c(c(NC(=O)Nc3ccc(Cl)c(Cl)c3)n1)CCCC2	-6.92
CN(C)S(=O)(=O)N1CC(c2nc(-c3ccsc3)no2)C1	-6.6
CCC(C)NC(=O)c1nnn(-c2ccc(Br)cc2)n1 (stereo unspecified)	5.81
O=C(O)CC(CC(=O)N(Cc1ccsc1)C1CC1)c1cccs1 (stereo unspecified)	7.8
O=C(c1ccccn1)N1CCC(Oc2cccnc2)CC1	-3.59
Cc1nsc(C(=O)NCCc2ccc(F)cc2)n1	-6.92
Cc1cnc(N2CC(C(=O)N3CCOCC3)C3(CCOCC3)C2)nc1 (stereo unspecified)	4.47
CN1CCN([C@@H]2CN(C(=O)c3ccsc3)[C@@H]3CCCO[C@H]23)CC1	6.74
CN1C(Cn2cccn2)C[C@@H]2CN(Cc3cnn(C)c3)CC[C@@H]21 (stereo partly specified)	3.16
COCCN1CCn2cc(CNC(=O)C3CCC3)nc2C1	3.68
COC[C@@]12CCO[C@@H]1CCN(C(=O)Cc1ccccc1C)C2	2.05
CCS(=O)(=O)N1CC[C@H]2[C@H]1CC(=O)N2Cc1csc(C)n1	-133
COCC1COCCC12CCN(C(=O)COc1ccccc1)CC2 (stereo unspecified)	-1.69
Cc1noc([C@@H]2CC[C@@H]3[C@@H](CCN3S(C)(=O)=O)O2)n1	-2.16
COc1ncccc1C(=O)N1CC[C@H]2C[C@H](c3noc(C)n3)O[C@@H]2C1	5.31
O=S(=O)(NCC1CCN(c2cnccn2)CC1)c1c(F)cccc1F	10.4
COCc1c(C(=O)O)nnn1Cc1cccc(C(F)(F)F)c1	2.17
Cc1nc2[nH]cnc(Nc3cnn(C)c3)c-2n1	5.59
O=C(NCCO)c1sc2ncccc2c1C1CN(C2CCCC2)CCO1 (stereo unspecified)	10.8

Structure (SMILES)	cytotoxicity at 10 µM [%]
Cc1cc(C)nc(C2CCN(C3CCOCC3)C2)n1 (stereo unspecified)	0.469
Cc1ccccc1OC1CCN(S(=O)(=O)c2c(C)n[nH]c2C)CC1	0.0656
Cc1nc2c(c(Nc3ccccn3)n1)CN(S(C)(=O)=O)CC2	11.1
CN1CCOC(c2cncc(CCC(=O)N(C)C)n2)C1 (stereo unspecified)	0.55
CC(=O)N1CCCC(Cc2cnc(-c3c(C)nn(C)c3C)cn2)C1 (stereo unspecified)	-1.37
Cc1cc(C(=O)NCCc2c(C)nn(C)c2C)nc(N2CCCCC2)n1	-16
Brc1csc(-c2noc(C3COCCO3)n2)c1 (stereo unspecified)	-1.92
CCC(C)(C)C1CCCN1C(=O)c1coc(S(=O)(=O)NC)c1 (stereo unspecified)	-13.5
CS(=O)(=O)NC(c1ccccc1)c1ccc2c(c1)CCCO2 (stereo unspecified)	0.682
COC(=O)c1cccc(C(=O)N(C)Cc2cccc(F)c2)c1	5.75
COCCN(c1cc(C)nc2nc(C(F)(F)F)nn12)C1CCCC1	-0.0692
CCc1cc(=O)[nH]c(-c2ccc(NC(C)COC)nc2)n1 (stereo unspecified)	-146
O=c1[nH]c(C2CCOC2)nc2ccc(Cl)cc12 (stereo unspecified)	-12
CC(C)CN(C)S(=O)(=O)c1ccc(Cl)cc1C#N	-47.2
CC(NC(=O)CNc1cc2c(cc1Cl)OCCO2)c1ccco1 (stereo unspecified)	-1.31
Cn1c(SCc2noc(C(C)(C)C)n2)nnc1C1CCS(=O)(=O)C1 (stereo unspecified)	8.32
COCCCC(=O)Nc1[nH]nc(-c2ccncc2)c1C	-0.158
CCOCCN1CCN(CCC(=O)N2CCCCC2)CC1C (stereo unspecified)	-5.99
COc1cc(CSc2nnc(C)n2CC(N)=O)ccc1SC	-7.91
COc1c(CNCc2ccccc2Cn2cccn2)c(C)nn1C	9.79
CCn1cc(S(=O)(=O)NCC(OC)c2cccc(Cl)c2)cn1 (stereo unspecified)	10.1
CC(Nc1cccc2c1OCCO2)C(=O)Nc1ccc(Cl)cc1 (stereo unspecified)	2.84
CNS(=O)(=O)c1cccc(C(C)NCc2ccccc2OC)c1 (stereo unspecified)	-2.59

Structure (SMILES)	cytotoxicity at 10 µM [%]
Cc1nc(C)c(CNCc2nnc3n2CCCC3C(F)(F)F)s1 (stereo unspecified)	3.28
Cc1cncc(NCC(O)c2ccco2)n1 (stereo unspecified)	5.58
O=C(NCc1ccccc1CN1CCCC1)Nc1cccnc1	6.75
CC(C)(C)C(=O)NCCC(=O)NC(C)(C)c1ccc2c(c1)OCO2	-1.26
CSCC(=O)Nc1cccc(Oc2ccccn2)c1	-6.1
CNC(=O)CCNC(=O)c1ccccc1N1CCOCC1	2.29
COc1ccc(F)cc1C[S+]([O-])CC(=O)NCC(C)C (stereo unspecified)	-5.95
Cc1nc(C)n(C2CCCN(C(=O)CCn3ccnn3)C2)n1 (stereo unspecified)	-0.649
O=C(Nc1ccccc1-c1cccs1)N1CCN(CC(F)F)CC1	-2.11
CCn1c(C)cc(C(=O)NCc2cccc(S(=O)(=O)NC)c2)c1C	-6.43
COc1c(Br)cccc1CCNC(=O)c1csnn1	-2.5
CNC(=O)CN(C(=O)c1cc(C(C)C)no1)c1cccc(F)c1	9.77
CC(Nc1ccn(Cc2ccccn2)n1)C(=O)NC(C)(C)C (stereo unspecified)	-2.08
COc1c(C)cnc(CN(C)C(=O)Nc2ccc3c(c2)CCO3)c1C	-0.921
COc1ccc(C(NCc2cccc(C#N)c2)C(C)C)cc1 (stereo unspecified)	17
Cn1c(SCC(=O)NC(C)(C#N)C2CC2)nc2ccccc21 (stereo unspecified)	-2.15
CCc1noc(CN(C)C(=O)COc2cc(Cl)cc(Cl)c2)n1	-0.966
O=C(CCn1c(=O)oc2ccccc21)NCC(O)c1ccccc1 (stereo unspecified)	-15.6
Cc1cc(-c2nnn(CCC(N)=O)n2)ccc1F	-8.71
O=C(CN1CCCC1Cn1cncn1)Nc1cccnc1 (stereo unspecified)	-14.6
Cc1cc(C)cc(CN2CCN(C(=O)COCC3CCCO3)CC2=O)c1 (stereo unspecified)	4.07
CCCOCC(=O)N1CCC2(CC1)c1nc[nH]c1CCN2S(C)(=O)=O	3.22
Cn1ccnc1CN1CCC(c2ccnc(-c3cccc(O)c3)c2)C1 (stereo unspecified)	6.52

Structure (SMILES)	cytotoxicity at 10 µM [%]
CCn1nc(CC(C)C)cc1C(=O)N1CCN([C@H]2CCCC[C@@H]2O)CC1	-6.98
Cc1nc(N2CCN(C)CC2)ncc1C(=O)N1CC[C@](C)(O)[C@H](C)C1	1.88
Cc1cc(C2CCC2)nc(N2CC(n3cccn3)C2)n1	-3.59
CC(C)NS(=O)(=O)c1cc(C(=O)O)cc(-c2ccc3c(c2)OCO3)c1	0.873
Cc1cc(C(=O)N2CCc3ncnc(N4CCSCC4)c3CC2)[nH]n1	-6.98
Nc1nnc(CCNc2ncnc3c2CCN(C(=O)C2CC2)C3)s1	-7
CCc1nnc(N2CCN(c3ccccc3)C(=O)C2)o1	-8.74
COc1cc(C2CC(=O)Nc3c2nc2n3CCCC2)cc(OC)c1O (stereo unspecified)	-9.59
COc1ccc(OCc2cc(C(=O)N3CCOCC3)n[nH]2)c(Cl)c1	-3.66
Cc1cc(C)cc(CCC(=O)N(C)CCc2cn[nH]c2)c1	3.04
O=C1OCCN1Cc1cc(C(F)(F)F)ccc1F	-5.52
Cc1cc(N2CCCN(C(C(=O)O)c3cccc(C)c3F)CC2)ccn1 (stereo unspecified)	-2.11
CCOC(=O)N1CCCn2nc(C(=O)NCCN(C)C)cc2C1	3.13
Cc1cccnc1CN1CCC(c2nnc(Cn3cccn3)n2C)CC1	-11.5
CC(C)N(C)S(=O)(=O)N(C)Cc1ccc2c(c1)OCCO2	-2.84
CN1CCOC(CNCc2ccccc2OCc2ccccn2)C1 (stereo unspecified)	-9.39
COc1cc(CNCc2ccc(-n3nc(C)cc3C)nc2)cc(OC)c1	-8.57
CCOc1ccccc1C(CC(=O)Nc1ccccn1)NC(C)=O (stereo unspecified)	-3.95
Cc1cnn(CC2CN(Cc3nc(-c4ccco4)no3)CCO2)c1 (stereo unspecified)	-20.3
CN(Cc1cn(-c2ccccc2)nn1)C1CCCN(c2cccnn2)C1 (stereo unspecified)	-20.5
c1ccc(-n2ccc(CN3CCCCC3Cn3cncn3)n2)cc1 (stereo unspecified)	-7.85
CSc1ccc(C)c(C(=O)N2CCCC(n3cncn3)C2)c1 (stereo unspecified)	-13.1
Cc1cnn(CC2CCCN2Cc2nccn2CC(F)(F)F)c1 (stereo unspecified)	-8.5

Structure (SMILES)	cytotoxicity at 10 µM [%]
CCN1CCN(C2CCN(Cc3nnc(C(C)C)o3)CC2)C1=O	-0.677
CC(C)COC(C)C(=O)NCc1ccccc1 (stereo unspecified)	4.79
Fc1ccc(-c2nnc(CN3CCOC(Cn4cncn4)C3)o2)cc1 (stereo unspecified)	-5.97
CCOc1c(Cl)cccc1NCc1cc(C)on1	1.04
Cc1cnn(C2CCCN(C(=O)c3sccc3-n3cnnn3)C2)c1 (stereo unspecified)	-8.72
O=C(CCc1cccnc1)N1CCCC(n2cncn2)C1 (stereo unspecified)	-10.9
NC(=O)CN1CCCN(C(=O)Cc2ccc3ccccc3c2)CC1	7.82
CN1CCC(c2n[nH]c3ncccc23)C1 (stereo unspecified)	-20.1
CN(C)C(=O)CN1CCC2(CCCN(Cc3cccn3C)C2)C1=O (stereo unspecified)	11.3
Cn1cc(N2C(=O)CC[C@@H]3[C@H]2CCN3Cc2ccncc2)cn1	-8.85
CC(C)CNC(=O)[C@H]1CCS(=O)(=O)[C@@H]2CN(Cc3ccc(Cl)cc3)C[C@H]12	-13.9
CN1CCN([C@@H]2CCN(CC3CCOC3)[C@H]2Cc2cnn(C)c2)CC1 (stereo partly specified)	5.25
O=C(Cc1ccccn1)N1CCc2ncnc(N3CCCC3)c2CC1	-2.13
Cc1nnc(N2C[C@H](Oc3ccccn3)[C@H]3OCCC[C@H]32)s1	10.7
Cc1cccc(CN2Cc3ncn(C)c3C(COCC(=O)N(C)C)C2)n1 (stereo unspecified)	4.56
CC(C)N(C)Cc1cn2c(n1)CN(C(=O)Cc1ccsc1)CC2	-11.1
O=C(NCC1CC1)[C@@H]1CCO[C@@H]2CCN(Cc3ccc(F)cc3)C[C@H]21	1.42
CC(C)n1c(=O)[nH]c2cn(-c3ccc(Cl)cc3)c(=O)n21	-0.769
CC(C)CC(=O)NCC1CCC(C(c2ccccn2)N(C)C)CC1 (stereo unspecified)	12.2
